Measured values: ChEMBL document CHEMBL2434856, “Synthesis and in vitro and in vivo evaluation of antimalarial polyamines” (Eur J Med Chem, 2013)
Active and inactive are the calls of the source. The rule behind the calls is not given here.

Columns and labels:
L6 = assay: Cytotoxicity against rat L6 cells; format: cell-based
Procedure, shortened: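 Rat skeletal myoblast L6 cell line, tested alongside the P. falciparum K1 assay so that a selectivity index (IC50 L6 / IC50 Pf) could be derived. Read-out is IC50 in µM, reported as the mean of duplicate assays.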

Plasmodium falciparum = assay: Antimalarial activity against erythrocytic stage of chloroquine and pyrimethamine-resistant Plasmodium falciparum K1; format: functional, organism-based
Procedure, shortened: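 P. falciparum K1 (chloroquine- and pyrimethamine-resistant), erythrocytic stage, growth inhibition read as IC50 in µM. Chloroquine served as the positive control. Values are means of duplicate assays.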

[1] = Selectivity index, ratio of IC50 for rat L6 cells to IC50 for erythrocytic stage of chloroquine and pyrimethamine-resistant Plasmodium falciparum K1; format: toxicity, cell-based; conditions: read-out: Ratio IC50
Procedure, shortened: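 Selectivity index calculated as the IC50 against rat L6 skeletal myoblasts divided by the IC50 against the erythrocytic stage of P. falciparum K1, both in µM. Chloroquine served as the positive control in the parasite assay. IC50 values are means of duplicate assays.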

Plasmodium berghei [2] = assay: Antimalarial activity against GFP-transfected Plasmodium berghei ANKA infected in NMRI mouse assessed as reduction of parasitaemia at 50 mg/kg, ip qd for 4 days
Plasmodium berghei [3] = assay: Antimalarial activity against GFP-transfected Plasmodium berghei ANKA infected in NMRI mouse assessed as increase of mean survival time at 50 mg/kg, ip qd for 4 days
Mus musculus [4] = assay: Acute toxicity in NMRI mouse infected with GFP-transfected Plasmodium berghei ANKA at 150 mg/kg, ip; format: organism-based; design: dose 150 mg/kg, route intraperitoneal; conditions: in vivo
Plasmodium berghei [5] = assay: Antimalarial activity against GFP-transfected Plasmodium berghei ANKA infected in NMRI mouse assessed as increase of mean survival time at 30 mg/kg, ip qd for 4 days
Plasmodium berghei [6] = assay: Antimalarial activity against GFP-transfected Plasmodium berghei ANKA infected in NMRI mouse assessed as reduction of parasitaemia at 30 mg/kg, ip qd for 4 days; design: scale not given: the % may be the effect or the level left; conditions: route intraperitoneal
Plasmodium berghei [7] = assay: Antimalarial activity against GFP-transfected Plasmodium berghei ANKA infected in NMRI mouse assessed as increase of mean survival time at 20 mg/kg, ip qd for 4 days
Mus musculus [8] = assay: Acute toxicity in NMRI mouse infected with GFP-transfected Plasmodium berghei ANKA at 100 mg/kg, ip; format: organism-based; design: dose 100 mg/kg, route intraperitoneal; conditions: in vivo
Plasmodium berghei [9] = assay: Antimalarial activity against GFP-transfected Plasmodium berghei ANKA infected in NMRI mouse assessed as reduction of parasitaemia at 20 mg/kg, ip qd for 4 days

Row | SMILES | IC50 (L6) [µM] | IC50 (Plasmodium falciparum) [µM] | selectivity ratio [1] | also measured
1 | CC(C)(C)OC(=O)N(CCCCCCCCCCCCN(CCCNC(=O)c1ccccc1)C(=O)OC(C)(C)C)CCCNC(=O)c1ccccc1 | 8.3 | 0.16 | 52 | –
2 | O=C(NCCCNCCCCNCCCNC(=O)c1ccccc1)c1ccccc1 | 89 | 0.45 | 200 | –
3 | O=C(CCc1ccccc1O)NCCCNCCCCNCCCNC(=O)CCc1ccccc1O | 86 | 0.015 | 5700 | Activity (Plasmodium berghei [2]): inactive; Activity (Plasmodium berghei [3]): inactive; Activity (Mus musculus [4]): Non-toxic
4 | CC(C)(C)OC(=O)N(CCCCCCCCN(CCCNC(=O)Cc1ccccc1O)C(=O)OC(C)(C)C)CCCNC(=O)Cc1ccccc1O | 16 | 0.73 | 22 | –
5 | COc1ccc(OC)c(CC(=O)NCCCNCCCCCCCCCCCCNCCCNC(=O)Cc2cc(OC)ccc2OC)c1 | 23 | 0.19 | 121 | –
6 | COc1ccc(OC)c(C(=O)NCCCNCCCCNCCCNC(=O)c2cc(OC)ccc2OC)c1 | 75 | 0.93 | 81 | –
7 | CC(C)(C)OC(=O)N(CCCCCCCCN(CCCNC(=O)Cc1ccccc1)C(=O)OC(C)(C)C)CCCNC(=O)Cc1ccccc1 | 8.6 | 0.47 | 18 | –
8 | COc1ccc(CCC(=O)NCCCNCCCCCCCCCCCCNCCCNC(=O)CCc2ccc(OC)c(OC)c2)cc1OC | 57 | 0.071 | 803 | –
9 | O=C(Cc1ccccc1O)NCCCNCCCCCCCCNCCCNC(=O)Cc1ccccc1O | 55 | 0.0013 | 42300 | –
10 | O=C(NCCCNCCCCCCCCCCCCNCCCNC(=O)c1ccccc1)c1ccccc1 | 6.9 | 0.16 | 43 | –
11 | O=C(NCCCNCCCCCCCCCCCCNCCCNC(=O)c1ccccc1O)c1ccccc1O | 2.5 | 0.38 | 6.6 | –
12 | O=C(NCCCNCCCCNCCCNC(=O)c1ccccc1O)c1ccccc1O | 83 | 1.9 | 44 | –
13 | COc1ccc(OC)c(CC(=O)NCCCNCCCCCCCCNCCCNC(=O)Cc2cc(OC)ccc2OC)c1 | 61 | 0.012 | 5080 | –
14 | COc1ccccc1CC(=O)NCCCNCCCCCCCCCCCCNCCCNC(=O)Cc1ccccc1OC | 21 | 0.078 | 269 | –
15 | COc1ccc(OC)c(C(=O)NCCCNCCCCCCCCCCCCNCCCNC(=O)c2cc(OC)ccc2OC)c1 | 2.2 | 0.39 | 5.6 | –
16 | CC(C)(C)OC(=O)N(CCCCCCCCCCCCN(CCCNC(=O)c1ccccc1O)C(=O)OC(C)(C)C)CCCNC(=O)c1ccccc1O | 93 | 0.5 | 186 | –
17 | COc1ccc(CC(=O)NCCCNCCCCCCCCCCCCNCCCNC(=O)Cc2ccc(OC)cc2)cc1 | 19 | 0.2 | 95 | –
18 | COc1ccc(CCC(=O)NCCCNCCCCNCCCNC(=O)CCc2ccc(OC)c(OC)c2)cc1OC | 73 | 0.46 | 160 | –
19 | O=C(Cc1ccccc1O)NCCCNCCCCNCCCNC(=O)Cc1ccccc1O | – | – | – | Activity (Plasmodium berghei [5]): inactive; Activity (Mus musculus [4]): Toxic; Activity (Plasmodium berghei [6]): 27.9%

Row | SMILES | IC50 (L6) [µM] | IC50 (Plasmodium falciparum) [µM] | selectivity ratio [1] | also measured
20 | CC(C)(C)OC(=O)N(CCCCCCCCCCCCN(CCCNC(=O)CCc1ccccc1)C(=O)OC(C)(C)C)CCCNC(=O)CCc1ccccc1 | 4 | 0.24 | 17 | –
21 | CC(C)(C)OC(=O)N(CCCCCCCCCCCCN(CCCNC(=O)Cc1ccccc1O)C(=O)OC(C)(C)C)CCCNC(=O)Cc1ccccc1O | 10 | 0.17 | 59 | –
22 | COc1ccc(OC)c(C(=O)NCCCN(CCCCCCCCCCCCN(CCCNC(=O)c2cc(OC)ccc2OC)C(=O)OC(C)(C)C)C(=O)OC(C)(C)C)c1 | 1.8 | 0.18 | 10 | –
23 | CC(C)(C)OC(=O)N(CCCCCCCCCCCCN(CCCNC(=O)Cc1ccccc1)C(=O)OC(C)(C)C)CCCNC(=O)Cc1ccccc1 | 8.2 | 0.26 | 32 | –
24 | COc1ccc(CCC(=O)NCCCN(CCCCCCCCCCCCN(CCCNC(=O)CCc2ccc(OC)c(OC)c2)C(=O)OC(C)(C)C)C(=O)OC(C)(C)C)cc1OC | 2.5 | 0.066 | 38 | –
25 | O=C(Cc1ccccc1)NCCCNCCCCCCCCNCCCNC(=O)Cc1ccccc1 | 74 | 0.015 | 4930 | Activity (Plasmodium berghei [7]): inactive; Activity (Mus musculus [8]): Toxic; Activity (Plasmodium berghei [9]): inactive
26 | COc1ccc(OC)c(CCC(=O)NCCCNCCCCNCCCNC(=O)CCc2cc(OC)ccc2OC)c1 | 99 | 0.0061 | 16200 | –
27 | COc1ccc(CC(=O)NCCCN(CCCCCCCCCCCCN(CCCNC(=O)Cc2ccc(OC)cc2)C(=O)OC(C)(C)C)C(=O)OC(C)(C)C)cc1 | 4.7 | 0.21 | 22 | –
28 | O=C(CCc1ccccc1)NCCCNCCCCCCCCCCCCNCCCNC(=O)CCc1ccccc1 | 6.9 | 0.073 | 95 | –
29 | O=C(CCc1ccccc1O)NCCCNCCCCCCCCCCCCNCCCNC(=O)CCc1ccccc1O | 62 | 0.0095 | 6530 | –
30 | O=C(Cc1ccccc1)NCCCNCCCCCCCCCCCCNCCCNC(=O)Cc1ccccc1 | 22 | 0.16 | 138 | –
31 | O=C(Cc1ccccc1O)NCCCNCCCCCCCCCCCCNCCCNC(=O)Cc1ccccc1O | 42 | 0.0086 | 4880 | –
32 | COc1ccc(OC)c(CC(=O)NCCCN(CCCCCCCCCCCCN(CCCNC(=O)Cc2cc(OC)ccc2OC)C(=O)OC(C)(C)C)C(=O)OC(C)(C)C)c1 | 2.2 | 0.16 | 14 | –
33 | COc1ccc(OC)c(CCC(=O)NCCCNCCCCCCCCCCCCNCCCNC(=O)CCc2cc(OC)ccc2OC)c1 | 6.5 | 0.11 | 59 | –
34 | CC(C)(C)OC(=O)N(CCCCCCCCCCCCN(CCCNC(=O)CCc1ccccc1O)C(=O)OC(C)(C)C)CCCNC(=O)CCc1ccccc1O | 3.6 | 0.13 | 28 | –
35 | COc1ccc(OC)c(CC(=O)NCCCN(CCCCCCCCN(CCCNC(=O)Cc2cc(OC)ccc2OC)C(=O)OC(C)(C)C)C(=O)OC(C)(C)C)c1 | 1.9 | 0.048 | 40 | –
36 | COc1ccc(OC)c(CCC(=O)NCCCN(CCCCCCCCCCCCN(CCCNC(=O)CCc2cc(OC)ccc2OC)C(=O)OC(C)(C)C)C(=O)OC(C)(C)C)c1 | 2.3 | 0.18 | 13 | –
37 | COc1ccccc1CC(=O)NCCCN(CCCCCCCCCCCCN(CCCNC(=O)Cc1ccccc1OC)C(=O)OC(C)(C)C)C(=O)OC(C)(C)C | 2.7 | 0.46 | 5.9 | –
38 | O=C(CCc1ccccc1)NCCCNCCCCNCCCNC(=O)CCc1ccccc1 | 91 | 0.1 | 910 | –
